# Bioassay records from PubChem BioAssay.
# TAAR1 agonist – human TAAR1 agonism | Q96RJ0 | CHO RD-HGA16 TAAR1, Fluo-8 calcium fluorescence; vehicle wells 0%, saturating PEA agonist 100% | activation, % at 3 µM | actives 0.99% (n = 360,000) | AID 624467;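 active = activation above the mean activation of all test compounds in the run plus 3 SD, cut at about 38% in these data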
# Target sequence (Q96RJ0 whole entry, looked up): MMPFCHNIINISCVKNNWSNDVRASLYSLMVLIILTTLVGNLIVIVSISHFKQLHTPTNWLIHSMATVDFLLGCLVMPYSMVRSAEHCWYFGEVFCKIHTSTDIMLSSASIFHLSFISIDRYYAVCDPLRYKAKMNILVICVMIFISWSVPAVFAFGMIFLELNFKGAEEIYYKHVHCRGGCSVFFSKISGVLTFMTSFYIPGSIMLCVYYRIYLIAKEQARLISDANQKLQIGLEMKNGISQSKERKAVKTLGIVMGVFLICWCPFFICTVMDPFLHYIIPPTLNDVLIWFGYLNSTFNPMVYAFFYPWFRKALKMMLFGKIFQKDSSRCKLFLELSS
#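 Repeats: no replicates (n 1) | Material: CHO-derived RD-HGA16 cells with stable Gα16 and human TAAR1 | Technique: Kinetic Fluo-8 calcium fluorescence | Schedule: 17-24 h seeding, 75 min 37 °C dye, 30 min RT | Evaluation: % activation from peak over basal fluorescence ratio, DMSO-to-PEA scaled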
# GalR3 antag – antagonists of human GalR3; HEK293 GalR3-CNG cAMP membrane potential fluorescence; galR3 body fused to GalR1 C-terminus; inhibition, % at 3 µM; actives 0.44% (n = 360,000); AID 651719;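 active = inhibition above the screen-wide average plus 3 SD, cut at about 13% in these data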;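 note: forskolin and galanin both at EC90 stimulate the cells; cAMP rise reported by CNG channel membrane potential dye signal; 0% = forskolin plus galanin with DMSO and 100% = forskolin alone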
# Target sequence (O60755 1-299 limits assumed): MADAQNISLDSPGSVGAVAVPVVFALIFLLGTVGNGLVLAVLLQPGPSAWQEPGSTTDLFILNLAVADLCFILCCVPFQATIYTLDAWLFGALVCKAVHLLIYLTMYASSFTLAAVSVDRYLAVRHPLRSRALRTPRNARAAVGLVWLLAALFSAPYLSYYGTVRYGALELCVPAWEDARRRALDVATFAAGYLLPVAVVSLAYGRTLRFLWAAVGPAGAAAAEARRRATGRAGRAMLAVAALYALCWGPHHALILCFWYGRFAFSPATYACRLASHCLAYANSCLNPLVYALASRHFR
# TAAR1 antag – human TAAR1 antagonism; actives 1.5% (n = 360,000); CHO RD-HGA16 TAAR1, Fluo-8 calcium fluorescence, antagonist; inhibition, % at 3 µM; Q96RJ0;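 active = inhibition above a per-plate cutoff, the mean inhibition of test compounds on that plate plus 3 SD, cut at about 49% in these data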;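 note: 0% = DMSO plus EC80 beta-PEA response and 100% = DMSO alone without agonist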
#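 Test system – hTAAR1-expressing CHO RD-HGA16 cells, Gα16-coupled · Reagent – β-PEA at EC80 concentration, post-compound challenge · Compound dosing – 3 µM, single point · Timing – 140 s kinetic read after compound, 140 s after agonist · Detection – Fluo-8 intracellular calcium dye fluorescence, real-time kinetic reads · Control set – DMSO and EC80 PEA controls · Repeats – n of 1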
# OX1R antag-1 – antagonists of human orexin 1 receptor (OX1R); actives 1.8% (n = 330,000); OX1R-expressing cells, FRET antagonist read-out; inhibition, % at 6.6 µM; in the data active = inhibition mostly above about 38%, no sharp cut-off; inactive = mostly below about 40%;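 note: 0% = agonist challenge alone and 100% = reference antagonist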
# OX1R antag-2 – blocks the human orexin 1 receptor | O43613 | CHO/OX1R cells, Fluo-8 calcium fluorescence, orexin A | inhibition, % at 5 µM | actives 0.43% (n = 330,000) | AID 434989;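 active = inhibition above its plate's threshold, mean inhibition of all tested compounds on the plate plus 3 SD, cut at about 37% in these data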;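 note: 0% = orexin A challenge wells and 100% = SB-334867-A antagonist wells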
# CHO parental Ca – signal in parental CHO cells, OX1R antagonist counter-screen. actives 0.63% (n = 330,000). parental CHO-K1, ATP-induced calcium, Fluo-8 fluorescence. inhibition, % at 5.6 µM;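 active = inhibition above that plate's mean sample inhibition plus 3 SD, cut at about 26% in these data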;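 note: 0% = ATP-challenged DMSO wells and 100% = DMSO wells without ATP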
#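 Assay system: untransfected parental CHO cell line. Also added: ATP agonist challenge. Dosing: one dose, 5.6 µM nominal. Measured by: Fluo-8 fluorescence. Read-out: % inhibition. Benchmarks: ATP wells versus no-ATP DMSO wells. Repeats: no replicates.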
# GalR3 antag conf – confirmation of human galanin receptor 3 antagonists | inhibition, % at 3 µM | HEK293 GalR3 CNG cAMP biosensor, membrane potential fluorescence; galR3 fused to GalR1 carboxy tail; challenged with forskolin and galanin at EC90 | shares compounds with GalR3 antag | actives 59% (n = 1,600);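 active = inhibition above the primary screen's cutoff, the mean inhibition of all screened compounds plus 3 SD, cut at about 13% in these data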;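 note: 0% = forskolin plus galanin and 100% = forskolin alone with DMSO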
# HEK-CNG parental – acts as nonspecific agonist in parental HEK-CNG cells. HEK293-CNG parental cells, cAMP membrane potential fluorescence; normalised: DMSO wells 0%, forskolin wells 100%. activation, % at 3 µM. shares compounds with GalR3 antag. actives 10% (n = 1,600); in the data active = activation above about 1.3%
# The depositor's hits bear a star; nt = not tested or not shown. Shown are actives, neighbours in structure and some others; about 4.2% of the full set was active somewhere.
SMILES,TAAR1 agonist,GalR3 antag,TAAR1 antag,OX1R antag-1,OX1R antag-2,CHO parental Ca,GalR3 antag conf,HEK-CNG parental
O=c1[nH][nH]c2c([N+](=O)[O-])ccc(F)c12,1,-7,-6,nt,nt,nt,nt,nt
Cc1cc(NC(=O)/C=C/c2ccccc2)c(C(C)C)cc1O,5,19*,-30,9,-17,-14,23*,0
COc1cc(/C=N/n2cnnc2)ccc1OCc1ccccc1,14,12,2,12,-4,-5,nt,nt
Cc1cc(/C=C2/SC(=S)N(c3cccc(Cl)c3)C2=O)c(C)n1-c1cccnc1,18,90*,24,71*,53*,46*,15*,0
C#CC1(O)CCC2C3CCC4=C(CCC(=O)C4)C3CCC21C (stereo not drawn),14,-3,48,nt,nt,nt,nt,nt
COc1ccc(-c2nn3c(C4CCCCC4)nnc3s2)cc1OC,18,17*,-5,26,-31,5,24*,1
Cc1cccnc1NC1(C(F)(F)F)N=C2SCCN2C1=O (stereo not drawn),8,-4,8,20,-2,-2,nt,nt
CCc1cccc(OCC(=O)Nc2ccc(C)c(S(=O)(=O)N3CCCCCC3)c2)c1,4,87*,50*,34,22,35*,80*,0
COc1cc(/C=N/n2cnnc2)ccc1OCc1ccc(C)cc1,1,59*,-1,9,2,-9,44*,0
Cc1ccnn1CC(=O)N/N=C/c1cccs1,2,-8,-25,9,-12,-13,nt,nt
O=C(CSc1nnc(-c2cccnc2)s1)Nc1ccnc2ccccc12,10,90*,32,22,26,27,119*,0
Cc1ccc(C(=O)NCCCn2ccnc2)cn1,11,nt,-4,12,-2,-4,6,0
Fc1ccc(NC(=S)N2CCCN(c3ccc(C(F)(F)F)cn3)CC2)c(F)c1,3,110*,-7,16,57*,22,107*,-1
O=C(O)c1ccc(NC(=S)NC(=O)c2ccc(-c3ccc(Br)cc3)o2)cc1,3,13*,-15,15,-2,6,-19,1.7*
COc1cc2c(cc1OC)-c1cc(Nc3cccc(C)c3)nc(=O)n1CC2,7,53*,-3,13,-12,-19,59*,1
C=CCN1C(=O)c2ccc(C(=O)N(C)CC(=O)Nc3c(C)cccc3C)cc2C1=O,1,2,-8,25,-19,-7,nt,nt
Cc1onc(-c2ccccc2Cl)c1C(=O)Nc1ccccc1,-1,0,1,27,-17,-25,nt,nt
COc1ccc(OC)c(S(=O)(=O)Nc2cccc3ccccc23)c1,0,-1,15,29,-6,-48,nt,nt
COc1ccc(NS(=O)(=O)c2cc(NC(=O)c3cnccn3)ccc2N2CCCC2)cc1,1,-5,6,19,-29,-15,nt,nt
COc1ccc(Cl)cc1CN1C(=O)C(Cc2ccccc2)ON=C1C (stereo not drawn),2,1,-9,nt,nt,nt,nt,nt
Cc1nnsc1C(=O)NC1CCCc2c1cnn2-c1ccc(C(C)(C)C)cc1 (stereo not drawn),-1,108*,16,28,12,41*,111*,0
CCC(C)[C@H](NS(=O)(=O)c1ccc(C)cc1)C(=O)N1CCC(C(=O)N[C@H](C(=O)O)c2ccccc2)CC1 (stereo partly drawn),1,30*,-17,18,-22,-8,12,0
COc1ccc(C(=O)c2ccc(OC)c(OC)c2OC)cc1,0,-3,-10,nt,nt,nt,nt,nt
O=c1[nH][nH]c2c1[C@H](c1ccccc1)O[C@H](C1CCCCC1)C2,2,-7,-1,nt,nt,nt,nt,nt
CCOC(=O)N[C@H](C(=O)N1CCC[C@H]1C(=O)NC1CCCC1)C1CCCCC1,2,-7,-5,nt,nt,nt,nt,nt
SMILES,TAAR1 agonist,GalR3 antag,TAAR1 antag,OX1R antag-1,OX1R antag-2,CHO parental Ca,GalR3 antag conf,HEK-CNG parental
COC(=O)c1cc(OC)c(OC)c(OC)c1[N+](=O)[O-],0,-6,4,9,-16,-14,nt,nt
CCOc1cc(C2NC(=O)NC(C)=C2C(=O)OCc2ccccc2)ccc1O (stereo not drawn),5,13*,-14,10,-12,-12,15*,0
Cc1cccc(NC(=O)C2CCCN2C(=O)Oc2ccccc2)c1 (stereo not drawn),2,2,-5,21,-9,-4,nt,nt
CCCCn1c(=O)[nH]c2nc3cc(NC(C)=O)ccc3nc2c1=O,2,-6,-17,7,-3,-6,nt,nt
COc1ccc(-c2coc3c(C(=O)NCc4cccs4)cccc23)c(C)c1,1,-7,38,nt,nt,nt,nt,nt
CCCCNC(=O)COC(=O)c1ccccc1F,-3,19*,-12,3,-7,-11,2,0
CCOc1ccc(CCNC(=O)CS(=O)(=O)Cc2nc(-c3ccccc3F)oc2C)cc1,10,-10,-2,37,-24,-26,nt,nt
CC1=CC(C)(C)N2C(=O)C(=Nc3ccc(O)cc3)c3cccc1c32,-1,16*,-6,24,-2,-9,2,1
Cn1nc(C(F)(F)F)c2cc(C(=O)Nc3ccc(Cl)cc3)sc21,15,-4,10,9,-15,-10,nt,nt
Cc1ccccc1NC(=O)NC1CCCCCCC1,-1,-3,-14,11,-15,-7,nt,nt
CCCc1ccccc1OCCNC(=O)c1cc(=O)n(C)c(=O)n1C,2,16*,-24,5,-25,-12,5,0
COc1ccc(-n2c(C)cc(C(=O)COC(=O)Cn3cnc4ccccc43)c2C)cc1,5,100*,27,32,18,34*,89*,0
